Data: ChEMBL document CHEMBL3785040, “Syntheses and Biological Evaluations of Highly Functionalized Hydroxamate Containing and N-Methylthio Monobactams as Anti-Tuberculosis and β-Lactamase Inhibitory Agents” (Medchemcomm, 2016)
In brackets after ≈: the same amount, converted by molar mass. Activity calls are given as the source filed them. The rule behind the calls is not given here.

Experiments:
[1] = Inhibition of purified beta-lactamase NDM-1 (unknown origin) using imipenem as substrate preincubated for 10 mins followed by substrate addition
In short: (§1)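 Test compound was preincubated 10 min with enzyme, then substrate was added and optical density was followed over time to determine Ki (μM). CTX-M-14 (class A), Oxa-48 (class D) and NDM-1 (class B) were purified enzymes; VIM-1 (class B) was a lysate. NDM-1 used imipenem as substrate; the other three used nitrocefin.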

[2] = Inhibition of beta-lactamase VIM-1 lysate (unknown origin) using nitrocefin as substrate preincubated for 10 mins followed by substrate addition; in short: as §1
[3] = Inhibition of purified beta-lactamase Oxa-48 (unknown origin) using nitrocefin as substrate preincubated for 10 mins followed by substrate addition; in short: as §1
[4] = Inhibition of purified beta-lactamase CTX-M-14 (unknown origin) using nitrocefin as substrate preincubated for 10 mins followed by substrate addition; in short: as §1
[5] = system: Mycobacterium tuberculosis; assay: Antituberculosis activity against Mycobacterium tuberculosis H37Rv in 7H12 medium incubated for 4 days by Microplate Alamar Blue assay; type: functional; settings: 96 h
In short: (§2)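 MICs in μM were determined against M. tuberculosis H37Rv by Microplate Alamar Blue assay. Line 2 used 7H12 medium, which is 7H9 medium plus casitone, palmitic acid, albumin and catalase.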

[6] = system: Mycobacterium tuberculosis; assay: Antituberculosis activity against Mycobacterium tuberculosis H37Rv in glycerol-alanine salts medium incubated for 4 days by Microplate Alamar Blue assay; type: functional; settings: 96 h; in short: as §2
Mycolicibacterium vaccae = assay: Antibacterial activity against Mycobacterium vaccae IMET 10670 incubated for 18 to 24 hrs measured after 24 to 48 hrs by agar diffusion assay; type: functional, organism-based
In short: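 Kirby–Bauer agar diffusion assay; the read-out is the diameter of the inhibition zone in mm.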

`CC(=O)O[C@@H]1NC(=O)[C@H]1NC(=O)COc1ccccc1` showed a Ki [1] of 5.87 µM, a Ki [2] greater than 160 µM and a Ki [3] greater than 160 µM. For the same molecule, the Ki [4] was greater than 160 µM.
Work on `C[C@@H](O[Si](C)(C)C(C)(C)C)[C@H]1C(=O)N[C@@H]1N(OCc1ccccc1)C(=O)c1ccccc1` yielded a Ki [1] greater than 160 µM, an MIC [5] greater than 100 µM and a Ki [2] greater than 160 µM. It also gave a Ki [3] greater than 160 µM, a Ki [4] of 0.25 µM and an MIC [6] greater than 100 µM.
With `CSN1C(=O)[C@H]([C@@H](C)O[Si](C)(C)C(C)(C)C)[C@H]1N(OCc1ccccc1)C(=O)c1ccccc1` the Ki [1] was greater than 160 µM, the Activity (Mycolicibacterium vaccae) was “inactive” and the MIC [5] was 10.3 µM (≈ 5.14 µg/mL). The Ki [2] was greater than 160 µM, the Ki [3] was greater than 160 µM and the Ki [4] was 0.4 µM. It also gave an MIC [6] of 0.753 µM.
In the case of `C[C@@H](O)[C@H]1C(=O)N[C@@H]1N(OCc1ccccc1)C(=O)c1ccccc1`, the Ki [1] is reported as greater than 160 µM, the MIC [5] is reported as greater than 100 µM and the Ki [2] is reported as greater than 160 µM. For the same molecule, the Ki [3] was greater than 160 µM, the Ki [4] was greater than 160 µM and the MIC [6] was greater than 100 µM.
With `CSN1C(=O)[C@@H](NC(=O)Cc2ccccc2)[C@@H]1OC(C)=O` the MIC [5] was 47.6 µM (≈ 14.7 µg/mL) and the MIC [6] was 10.7 µM.
In the case of `C[C@@H](O[Si](C)(C)C(C)(C)C)[C@H]1C(=O)N[C@@H]1N(O)C(=O)c1ccccc1`, the Ki [1] is reported as greater than 160 µM, the MIC [5] is reported as greater than 50 µM and the Ki [2] is reported as greater than 160 µM. It also gave a Ki [3] greater than 160 µM, a Ki [4] of 0.32 µM and an MIC [6] greater than 50 µM.
Work on `O=C(Cc1ccccc1)N[C@@H]1C(=O)N[C@H]1N(OCc1ccccc1)C(=O)c1ccccc1` yielded a Ki [1] of 5.54 µM, an MIC [5] greater than 100 µM and a Ki [2] greater than 160 µM. The Ki [3] was greater than 160 µM, the Ki [4] was greater than 160 µM and the MIC [6] was 6.05 µM.
Molecule `O=C(COc1ccccc1)N[C@@H]1C(=O)N[C@H]1N(OCc1ccccc1)C(=O)c1ccccc1` has a Ki [1] greater than 160 µM, an MIC [5] of 5.93 µM (≈ 2.64 µg/mL) and a Ki [2] greater than 160 µM. For the same molecule, the Ki [3] was greater than 160 µM, the Ki [4] was 0.05 µM and the MIC [6] was less than 0.195 µM.
`C=CCON(C(=O)c1ccc([N+](=O)[O-])cc1)C1CC(=O)N1SC` (racemic) gave a Ki [1] of 0.03 µM, a Ki [2] of 22.7 µM and a Ki [3] greater than 160 µM. The Ki [4] was 0.64 µM.
Molecule `CSN1C(=O)CC1N(OCc1ccccc1)C(=O)c1ccc([N+](=O)[O-])cc1` (racemic) has a Ki [1] of 0.97 µM, an MIC [5] greater than 100 µM and a Ki [2] greater than 160 µM. It also gave a Ki [3] greater than 160 µM, a Ki [4] greater than 160 µM and an MIC [6] of 24.2 µM.
For `CCOc1ccc(C(=O)N(OCc2ccccc2)C2CC(=O)N2)cc1` (racemic), the Ki [1] was greater than 160 µM, the MIC [5] was greater than 100 µM and the Ki [2] was greater than 160 µM. For the same molecule, the Ki [3] was greater than 160 µM, the Ki [4] was greater than 160 µM and the MIC [6] was 49.3 µM.
`CSN1C(=O)[C@@H](NC(=O)Cc2ccccc2)[C@@H]1N(OCc1ccccc1)C(=O)c1ccccc1` (racemic) showed a Ki [1] of 0.07 µM, an MIC [5] of 47.3 µM (≈ 22.5 µg/mL) and a Ki [2] of 2.86 µM. The Ki [3] was 1.95 µM, the Ki [4] was greater than 160 µM and the MIC [6] was 11.6 µM.
In the case of `CSN1C(=O)CC1N(OCc1ccccc1)C(=O)c1cc([N+](=O)[O-])cc(C(F)(F)F)c1` (racemic), the MIC [5] is reported as 23.4 µM (≈ 10.6 µg/mL) and the MIC [6] is reported as 5.92 µM.
`C=CCON(C(=O)c1ccc([N+](=O)[O-])cc1)C1CC(=O)N1` (racemic) showed a Ki [1] greater than 160 µM, a Ki [2] greater than 160 µM and a Ki [3] greater than 160 µM. For the same molecule, the Ki [4] was greater than 160 µM.
With `CSN1C(=O)[C@@H](NC(=O)COc2ccccc2)[C@@H]1N(OCc1ccccc1)C(=O)c1ccccc1` (racemic) the Ki [1] was 0.06 µM, the Activity (Mycolicibacterium vaccae) was “inactive” and the MIC [5] was 6 µM (≈ 2.95 µg/mL). It also gave a Ki [2] greater than 160 µM, a Ki [3] greater than 160 µM and a Ki [4] greater than 160 µM. It also gave an MIC [6] greater than 50 µM.
Work on `CSN1C(=O)[C@@H](NC(=O)COc2ccccc2)[C@@H]1N(OCc1ccccc1)C(=O)c1cc([N+](=O)[O-])cc(C(F)(F)F)c1` (racemic) yielded a Ki [1] of 0.15 µM, an MIC [5] greater than 100 µM and a Ki [2] greater than 160 µM. It also gave a Ki [3] greater than 160 µM, a Ki [4] greater than 160 µM and an MIC [6] of 64.1 µM.
Work on `CC(C)(C)[Si](C)(C)ON(C(=O)c1ccccc1)[C@@H]1NC(=O)[C@H]1NC(=O)COc1ccccc1` (racemic) yielded a Ki [1] of 0.96 µM, a Ki [2] of 31.2 µM and a Ki [3] greater than 160 µM. For the same molecule, the Ki [4] was greater than 160 µM.
In the case of `CC(C)(C)[Si](C)(C)N1C(=O)CC1N(OCc1ccccc1)C(=O)c1ccccc1` (racemic), the Ki [1] is reported as greater than 160 µM, the Activity (Mycolicibacterium vaccae) is reported as “inactive” and the MIC [5] is reported as 49.2 µM (≈ 20.2 µg/mL). It also gave a Ki [2] greater than 160 µM, a Ki [3] of 1.72 µM and a Ki [4] greater than 160 µM. For the same molecule, the MIC [6] was 0.28 µM.
With `CCOc1ccc(C(=O)N(OCc2ccccc2)C2CC(=O)N2SC)cc1` (racemic) the Ki [1] was 0.07 µM, the MIC [5] was greater than 100 µM and the Ki [2] was greater than 160 µM. The Ki [3] was greater than 160 µM, the Ki [4] was greater than 160 µM and the MIC [6] was 34.8 µM.
`CSN1C(=O)CC1N(OCc1ccccc1)C(=O)c1ccccc1` (racemic) gave an MIC [5] greater than 50 µM and an MIC [6] of 17.9 µM.
With `C=CCON(C(=O)c1cc([N+](=O)[O-])cc(C(F)(F)F)c1)C1CC(=O)N1SC` (racemic) the Ki [1] was 0.04 µM, the Ki [2] was 59.3 µM and the Ki [3] was greater than 160 µM. For the same molecule, the Ki [4] was greater than 160 µM.
Molecule `C=CCON(C(=O)c1cc([N+](=O)[O-])cc(C(F)(F)F)c1)C1CC(=O)N1` (racemic) has a Ki [1] greater than 160 µM, a Ki [2] greater than 160 µM and a Ki [3] of 1.93 µM. It also gave a Ki [4] greater than 160 µM.
With `O=C1CC(N(OCc2ccccc2)C(=O)c2cc([N+](=O)[O-])cc(C(F)(F)F)c2)N1` (racemic) the MIC [5] was 44.7 µM (≈ 18.3 µg/mL) and the MIC [6] was 30.3 µM.
`C[C@H]1COC2(CCN(c3nc(=O)c4cc(C(F)(F)F)cc([N+](=O)[O-])c4s3)CC2)O1` [BTZ-043] showed an MIC [5] of less than 0.004 µM and an MIC [6] of less than 0.004 µM.
In the case of `CO[C@H]1/C=C/O[C@@]2(C)Oc3c(C)c(O)c4c(O)c(c(/C=N/N5CCN(C)CC5)c(O)c4c3C2=O)NC(=O)/C(C)=C\C=C\[C@H](C)[C@H](O)[C@@H](C)[C@@H](O)[C@@H](C)[C@H](OC(C)=O)[C@@H]1C` [RIFAMPIN], the MIC [5] is reported as 0.05 µM (≈ 0.0411 µg/mL) and the MIC [6] is reported as 0.04 µM.
